For one assay, the system named is Staphylococcus aureus. The assay is described as follows: Antibacterial activity against penicillin G resistant Staphylococcus aureus HH 127 assessed as growth inhibition by two-fold agar dilution method. Format: functional. The method in brief: (§1)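 Twofold agar dilution on Trypticase soy agar buffered to pH 6.0. MIC reported in μg/mL.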
Assay [1] relates to Escherichia coli. Put plainly: Antibacterial activity against Escherichia coli 12140 assessed as growth inhibition by two-fold agar dilution method. Format: functional. The procedure, abridged: (§2)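 MIC (μg/mL) by twofold agar dilution on Trypticase soy agar buffered to pH 6.0.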
Background: In agar dilution the substance is mixed into plates at graded concentrations.

The next assay has as its system Klebsiella pneumoniae. Put plainly: Antibacterial activity against Klebsiella pneumoniae 4200 assessed as growth inhibition by two-fold agar dilution method. Format: functional. The method in brief: as §2
For the next assay, the system named is Salmonella paratyphi. Put plainly: Antibacterial activity against Salmonella paratyphi ATCC 12176 assessed as growth inhibition by two-fold agar dilution method. Format: functional, Salmonella enterica subsp. enterica serovar Paratyphi A. The note with it: Salmonella enterica. The procedure, abridged:
as §1

A further assay deals with Klebsiella aerogenes. Put plainly: Antibacterial activity against Enterobacter aerogenes ATCC 13048 assessed as growth inhibition by two-fold agar dilution method. Format: functional. The procedure, abridged: as §2
The subject of another assay is Morganella morganii. The assay is described as follows: Antibacterial activity against indole positive Proteus morganii 179 assessed as growth inhibition by two-fold agar dilution method. Format: functional. The procedure, abridged:
as §2

Assay [2] deals with Pseudomonas aeruginosa. The assay is described as follows: Antibacterial activity against Pseudomonas aeruginosa HH 63 assessed as growth inhibition by two-fold agar dilution method. Format: functional. The method in brief: as §2
The test system of assay [3] is Escherichia coli. The assay is described as follows: Antibacterial activity against Escherichia coli 12140 infected in sc dosed mouse administered at 1 to 5 hrs measured for 3 days. Format: functional. The note with it: Escherichia coli, 12140, sc; read-out: PD50. The method in brief: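 Mice infected intraperitoneally with about 2×10^3 organisms per mouse of E. coli 12140 culture diluted in 5% hog gastric mucin, giving uniformly lethal infection. Fourfold dilutions given subcutaneously in equally divided portions at 1 and 5 h postinfection, five groups per compound. Survivors observed 3 days. PD50 is total dose (mg/kg) protecting 50%, calculated by Litchfield–Wilcoxon method.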

Assay [4] concerns Pseudomonas aeruginosa. The assay is described as follows: Antibacterial activity against Pseudomonas aeruginosa 1504 assessed as growth inhibition. Format: functional. The method in brief: (§3)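 Broth MIC by the standard microtiter technique in unbuffered Mueller-Hinton broth.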
Assay [5] has as its system Pseudomonas aeruginosa. Put plainly: Antibacterial activity against Pseudomonas aeruginosa 1042 assessed as growth inhibition. Format: functional. The procedure, abridged:
as §3

The subject of assay [6] is Pseudomonas aeruginosa. Put plainly: Antibacterial activity against Pseudomonas aeruginosa 219 assessed as growth inhibition. Format: functional. The method in brief:
as §3

The test system of assay [7] is Pseudomonas aeruginosa. Put plainly: Antibacterial activity against Pseudomonas aeruginosa 647 assessed as growth inhibition. Format: functional. The method in brief: as §3
Assay [8] deals with Pseudomonas aeruginosa. The assay is described as follows: Antibacterial activity against Pseudomonas aeruginosa 864 assessed as growth inhibition. Format: functional. The procedure, abridged: as §3
Assay [9] deals with Pseudomonas aeruginosa. The assay is described as follows: Antibacterial activity against Pseudomonas aeruginosa 1062 assessed as growth inhibition. Format: functional. The method in brief: as §3
For assay [10], the system named is Pseudomonas aeruginosa. Put plainly: Antibacterial activity against Pseudomonas aeruginosa 1063 assessed as growth inhibition. Format: functional. The procedure, abridged: as §3
In assay [11] the test system is Pseudomonas aeruginosa. The assay is described as follows: Antibacterial activity against Pseudomonas aeruginosa 1106 assessed as growth inhibition. Format: functional. The procedure, abridged: as §3

The source of these data is ChEMBL document CHEMBL3271935, “Synthesis and biological activity of some broad-spectrum N-acylphenyglycine cephalosporins” (1977).

Values after ≈ are worked out from the molar mass of the structure shown. A value given as a limit tells only on which side of the number the result lay.

For orientation: MIC means the smallest concentration in the dilution series that meets the test's criterion for growth inhibition.

Turning to `Cn1nnnc1SCC1=C(C(=O)[O-])N2C(=O)[C@@H](NC(=O)C(NC(=O)C3CO3)c3ccccc3)[C@H]2SC1.[Na+]` (mixture of isomers), the MIC with Staphylococcus aureus amounted to 1.6 µg/mL; with Escherichia coli [1], 12.5 µg/mL; in the assay on Klebsiella pneumoniae it was 6.3 µg/mL; in the assay with Salmonella paratyphi it was 6.3 µg/mL; in the assay with Klebsiella aerogenes it was 12.5 µg/mL; with Morganella morganii, 3.1 µg/mL. For the same molecule, the MIC in the assay on Pseudomonas aeruginosa [2] is 200 µg/mL; with Pseudomonas aeruginosa [4] it was 500 µg/mL; in the assay with Pseudomonas aeruginosa [5], above 500 µg/mL; in the assay on Pseudomonas aeruginosa [6], above 500 µg/mL; in the assay on Pseudomonas aeruginosa [7] it was above 500 µg/mL; in the assay with Pseudomonas aeruginosa [8] it was above 500 µg/mL. The MIC with Pseudomonas aeruginosa [9], with Pseudomonas aeruginosa [10] and with Pseudomonas aeruginosa [11] was above 500 µg/mL each time. In addition, the ED50 in the assay on Escherichia coli [3] amounted to 45 mg/kg.

With `CC1(C)S[C@@H]2[C@H](NC(=O)C(C(=O)O)c3ccccc3)C(=O)N2[C@H]1C(=O)O` (stereo not given in full) [CARBENICILLIN], the MIC in the assay with Staphylococcus aureus was 3.1 µg/mL (≈ 8.19 µM); with Escherichia coli [1], 6.3 µg/mL (≈ 16.6 µM); with Klebsiella pneumoniae, 6.3 µg/mL (≈ 16.6 µM); with Salmonella paratyphi it was 6.3 µg/mL (≈ 16.6 µM); in the assay with Klebsiella aerogenes, 12.5 µg/mL (≈ 33 µM); in the assay on Morganella morganii, 0.8 µg/mL (≈ 2.11 µM). In addition, the MIC was found to be 50 µg/mL (≈ 132 µM) in the assay with Pseudomonas aeruginosa [2]; 63 µg/mL (≈ 166 µM) with Pseudomonas aeruginosa [4]; 63 µg/mL (≈ 166 µM) with Pseudomonas aeruginosa [5]; 63 µg/mL (≈ 166 µM) with Pseudomonas aeruginosa [6]; 63 µg/mL (≈ 166 µM) with Pseudomonas aeruginosa [7]; 500 µg/mL (≈ 1320 µM) with Pseudomonas aeruginosa [8]. Besides, the figures for the MIC with Pseudomonas aeruginosa [9], with Pseudomonas aeruginosa [10] and with Pseudomonas aeruginosa [11] were 63 µg/mL (≈ 166 µM), 63 µg/mL (≈ 166 µM) and 125 µg/mL (≈ 330 µM), respectively. In addition, the ED50 with Escherichia coli [3] came to 25 mg/kg.

Take `Cn1nnnc1SCC1=C(C(=O)[O-])N2C(=O)[C@@H](NC(=O)C(NC(=O)[C@H]3C[C@H]3C(=O)[O-])c3ccccc3)[C@H]2SC1.[Na+].[Na+]` (mixture of isomers): the MIC with Staphylococcus aureus was determined as 6.3 µg/mL; with Escherichia coli [1], 6.3 µg/mL; in the assay with Klebsiella pneumoniae, 3.1 µg/mL; with Salmonella paratyphi it was 3.1 µg/mL; in the assay on Klebsiella aerogenes, 6.3 µg/mL; in the assay on Morganella morganii, 6.3 µg/mL. Besides, the MIC in the assay with Pseudomonas aeruginosa [2] was 200 µg/mL; in the assay with Pseudomonas aeruginosa [4], 125 µg/mL; in the assay with Pseudomonas aeruginosa [5], 250 µg/mL; with Pseudomonas aeruginosa [6], 125 µg/mL; in the assay with Pseudomonas aeruginosa [7], 125 µg/mL; with Pseudomonas aeruginosa [8] it was 500 µg/mL. In addition, the values for the MIC with Pseudomonas aeruginosa [9], with Pseudomonas aeruginosa [10] and in the assay on Pseudomonas aeruginosa [11] were 250 µg/mL, 500 µg/mL and above 500 µg/mL, respectively. Moreover, in the assay with Escherichia coli [3], the ED50 stood at 25 mg/kg.

For the molecule `Cn1nnnc1SCC1=C(C(=O)[O-])N2C(=O)[C@@H](NC(=O)C(NC(=O)CSCC(=O)[O-])c3ccccc3)[C@H]2SC1.[Na+].[Na+]` (stereo not given in full), the MIC with Staphylococcus aureus stood at 3.1 µg/mL; in the assay with Escherichia coli [1], 6.3 µg/mL; in the assay with Klebsiella pneumoniae, 3.1 µg/mL; in the assay with Salmonella paratyphi it was 3.1 µg/mL; with Klebsiella aerogenes it was 3.1 µg/mL; with Morganella morganii, 1.6 µg/mL. Also, the MIC in the assay on Pseudomonas aeruginosa [2] is above 200 µg/mL; in the assay with Pseudomonas aeruginosa [4], 500 µg/mL; with Pseudomonas aeruginosa [5], above 500 µg/mL; in the assay on Pseudomonas aeruginosa [6], 500 µg/mL; in the assay on Pseudomonas aeruginosa [7], above 500 µg/mL; in the assay on Pseudomonas aeruginosa [8] it was above 500 µg/mL. Further, the minimal inhibitory concentration (MIC) was 500 µg/mL in the assay on Pseudomonas aeruginosa [9], above 500 µg/mL with Pseudomonas aeruginosa [10] and above 500 µg/mL with Pseudomonas aeruginosa [11]. In addition, the ED50 in the assay on Escherichia coli [3] was 50 mg/kg.

As for `Cn1nnnc1SCC1=C(C(=O)[O-])N2C(=O)[C@@H](NC(=O)C(NC(=O)C3CCC(C(=O)[O-])O3)c3ccccc3)[C@H]2SC1.[Na+].[Na+]` (mixture of isomers), the MIC in the assay with Staphylococcus aureus came to 3.1 µg/mL; with Escherichia coli [1] it was 3.1 µg/mL; in the assay with Klebsiella pneumoniae, 1.6 µg/mL; in the assay with Salmonella paratyphi, 3.1 µg/mL; with Klebsiella aerogenes, 3.1 µg/mL; in the assay on Morganella morganii, 1.6 µg/mL. For the same molecule, the MIC with Pseudomonas aeruginosa [2] worked out at 100 µg/mL; in the assay with Pseudomonas aeruginosa [4], 63 µg/mL; with Pseudomonas aeruginosa [5], 125 µg/mL; in the assay with Pseudomonas aeruginosa [6], 125 µg/mL; in the assay with Pseudomonas aeruginosa [7], 125 µg/mL; in the assay on Pseudomonas aeruginosa [8], 500 µg/mL. The MIC in the assay on Pseudomonas aeruginosa [9] turned out to be 125 µg/mL; with Pseudomonas aeruginosa [10], 250 µg/mL; with Pseudomonas aeruginosa [11], 500 µg/mL. Besides, the ED50 in the assay with Escherichia coli [3] was 25 mg/kg.
